According to the RNAGym collection of RNA variant scans (doi:10.1126/science.aae0568):
This sample holds only a part of the variants without activity.

B1: tRNA (parent)
chain: GUUCCGUUGGCGUAAUGGUAACGCGUCUCCCUCCUAAGGAGAAGACUGCGGGUUCGAGUCCCGUACGGAACG

Variants of: B1
Assay: yeast fitness relative to wild type (ratio to wild type); higher = fitter; tRNA-Arg(CCU), competitive growth, 37 C, YPD
Summary of the method: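 Changes in genotype frequencies gave Darwinian fitness relative to wild type. Frequencies were read by 100-nucleotide paired-end sequencing of gene amplicons before and after pooled Saccharomyces cerevisiae strains, carrying tRNA-Arg(CCU) gene variants at the native locus, were competed in YPD at 37°C for 24 hours in six replicates. A genotype was kept only with ≥ 100 starting reads, and estimates < 0.5 were set to 0.5.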

Q: With G41U C66U as the variant, how does the yeast fitness read?
A: 0.845

Q: Which yeast fitness does the source give for G41C U64C here?
A: 0.896

Q: Which yeast fitness does the source give for G41C U64A here?
A: 0.67

Q: Which yeast fitness does the source give for G41A G68C here?
A: 0.775

Q: Which yeast fitness does the source give for G41A U53C here?
A: 0.626

Q: Which yeast fitness does the source give for A42C U64C here?
A: 0.882

Q: Which yeast fitness does the source give for G41U A69U here?
A: 0.845

Q: Which yeast fitness does the source give for G41A U47C U53A here?
A: ≤ 0.5

Q: For G41A C60G A65G, which yeast fitness is on record?
A: 0.62

Q: With G41A A43G C60G A65G as the variant, how does the yeast fitness read?
A: 0.571

Q: With A40U G51A as the variant, how does the yeast fitness read?
A: 0.777

Q: With A40U U54C A70U as the variant, how does the yeast fitness read?
A: 0.695

Q: Which yeast fitness does the source give for A40U C55U here?
A: 0.795

Q: For A40U C55G, which yeast fitness is on record?
A: 0.664

Q: With G41A U59G as the variant, how does the yeast fitness read?
A: 0.822

Q: With G41A U59A as the variant, how does the yeast fitness read?
A: 0.826

Q: Which yeast fitness does the source give for A40G G41A here?
A: 0.825

Q: For G41A C46A U47C, which yeast fitness is on record?
A: 1.06

Q: Which yeast fitness does the source give for A40U G44A C61A here?
A: 0.511

Q: With G41A C60G C62A A65G as the variant, how does the yeast fitness read?
A: ≤ 0.5

Q: Which yeast fitness does the source give for A40U U54A A70U here?
A: 0.548

Q: For A42C C46G A65U G67C, which yeast fitness is on record?
A: ≤ 0.5

Q: With A40U A45U G48A C55U C66U as the variant, how does the yeast fitness read?
A: ≤ 0.5

Q: With G41A A43C as the variant, how does the yeast fitness read?
A: 0.843

Q: With G41A A43U as the variant, how does the yeast fitness read?
A: 0.788

Q: For A40G U53A C55G, which yeast fitness is on record?
A: ≤ 0.5

Q: Which yeast fitness does the source give for A40G A45U here?
A: 0.786

Q: With A40G A45G as the variant, how does the yeast fitness read?
A: 0.849

Q: With A40U C49A as the variant, how does the yeast fitness read?
A: 0.638

Q: For A40U C49U, which yeast fitness is on record?
A: 0.856

Q: With A40U C49G as the variant, how does the yeast fitness read?
A: 0.811

Q: Which yeast fitness does the source give for A42G A43G C49U here?
A: 0.556

Q: Which yeast fitness does the source give for G41A A70G here?
A: 0.924

Q: Which yeast fitness does the source give for A42C G51C here?
A: 0.553

Q: For A40G C49U G67A, which yeast fitness is on record?
A: ≤ 0.5

Q: With G41A G51A C60G A65G as the variant, how does the yeast fitness read?
A: ≤ 0.5

Q: With A42C C66G as the variant, how does the yeast fitness read?
A: 0.684

Q: For A42C C66A, which yeast fitness is on record?
A: 0.688

Q: For G41U G52C, which yeast fitness is on record?
A: 0.584

Q: Which yeast fitness does the source give for A40G U47A C66G here?
A: 0.705

Q: For A42C C55A U59C, which yeast fitness is on record?
A: 0.661

Q: Which yeast fitness does the source give for G41C A42G G51A G68C here?
A: ≤ 0.5

Q: With G41C A45U C55U as the variant, how does the yeast fitness read?
A: ≤ 0.5

Q: With G41C U59C as the variant, how does the yeast fitness read?
A: 0.933

Q: For G41A A57G, which yeast fitness is on record?
A: 0.828

Q: With G41A A57U as the variant, how does the yeast fitness read?
A: 0.759

Q: For A40U G67C, which yeast fitness is on record?
A: 0.755

Q: Which yeast fitness does the source give for A42C C46G G67C here?
A: 0.612

Q: With A40U G48C G63A as the variant, how does the yeast fitness read?
A: 0.602

Q: Which yeast fitness does the source give for G41A G63A A70C here?
A: 0.753

Q: For G41C C49U, which yeast fitness is on record?
A: 0.894

Q: Which yeast fitness does the source give for G41C C49G here?
A: 0.702

Q: Which yeast fitness does the source give for A42C C46U here?
A: 0.969

Q: With A40G C55G as the variant, how does the yeast fitness read?
A: 0.621

Q: For A40G C55A, which yeast fitness is on record?
A: 0.626

Q: Which yeast fitness does the source give for A40U C55U G68A here?
A: ≤ 0.5

Q: Which yeast fitness does the source give for A40U A43C G68A here?
A: 0.605

Q: Which yeast fitness does the source give for A42C A43C A69U here?
A: 0.819

Q: With A40U G56A as the variant, how does the yeast fitness read?
A: 0.843

Q: Which yeast fitness does the source give for G41A C46U C49A here?
A: ≤ 0.5

Q: For A40G G50C A57C G58C, which yeast fitness is on record?
A: 0.636

Q: With A40G C46A G68C as the variant, how does the yeast fitness read?
A: 0.633

Q: Which yeast fitness does the source give for A40G C61G U64C here?
A: ≤ 0.5

Q: With A40U A57G U64G as the variant, how does the yeast fitness read?
A: ≤ 0.5

Q: With G41C A45U G67C as the variant, how does the yeast fitness read?
A: 0.607

Q: Which yeast fitness does the source give for A40G C46G C60U here?
A: ≤ 0.5

Q: For A40U C49G G56C A69C, which yeast fitness is on record?
A: ≤ 0.5

Q: For G41C A65U, which yeast fitness is on record?
A: 0.858

Q: With G41C A65G as the variant, how does the yeast fitness read?
A: 0.905

Q: With A42C A65U C66U as the variant, how does the yeast fitness read?
A: 0.558

Q: For A40G C46A C62U, which yeast fitness is on record?
A: 0.734

Q: For A42G A43G A45U, which yeast fitness is on record?
A: 0.722

Q: For A42C C60A, which yeast fitness is on record?
A: 0.672

Q: With A42C C60G as the variant, how does the yeast fitness read?
A: 0.608

Q: Which yeast fitness does the source give for A40U A42C G44A G51A here?
A: ≤ 0.5

Q: Which yeast fitness does the source give for A42C A45C here?
A: 0.854

Q: Which yeast fitness does the source give for A42C A43C C49U A70C here?
A: 0.585

Q: For A40G G44A G63C, which yeast fitness is on record?
A: ≤ 0.5

Q: Which yeast fitness does the source give for G41A U64C here?
A: 1.07

Q: With A42C C46G G52A as the variant, how does the yeast fitness read?
A: ≤ 0.5

Q: With G41C G51A as the variant, how does the yeast fitness read?
A: 0.844

Q: With A40G C46U as the variant, how does the yeast fitness read?
A: 0.918

Q: Which yeast fitness does the source give for A40G C46G here?
A: 0.998
